We go through 6 molecules from ChEMBL document CHEMBL1154533, “Syntheses and evaluation of glucosyl aryl thiosemicarbazide and glucosyl thiosemicarbazone derivatives as antioxidant and anti-dyslipidemic agents” (2009).

What all share (design): scale not given: the % may be the effect or the level left
Assay [1] can be described thus: Antioxidant activity assessed as reduction in lipid peroxidation in microsomes at 200 ug/mL measured as malondialdehyde formation by spectrophotometry relative to control. The conditions noted are these: Microsome.
Assay [2] is described as follows: Antioxidant activity assessed as reduction in lipid peroxidation in microsomes at 100 ug/mL measured as malondialdehyde formation by spectrophotometry relative to control. The format is functional. As to conditions: Microsome.
Assay [3] deals with Rattus norvegicus. The experiment in a line: Antidyslipidemic activity against triton-induced hyperlipidemia in Charles Foster rat assessed as reduction in triglyceride level at 100 mg/kg, po after 18 hrs relative to control. It counts as functional. The gist of the method: (§1)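 Adult male Charles Foster rats (200 […] 225 g), six per group. Triton WR-1339 at 400 mg/Kg ip induced hyperlipidemia. Test compound was given at 100 mg/Kg po, suspended in 0.2% w/v gum acacia in water, at the same time as triton; vehicle controls were included. After 18 h, retro-orbital blood was taken into EDTA and plasma obtained (2500 g, 4 °C, 10 min). Plasma was diluted 1:3 in saline and TC, PL and Tg measured by standard methods. Reported as mean […] SD; Student's t-test.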

In assay [4] the test system is Rattus norvegicus. The experiment in a line: Antidyslipidemic activity against triton-induced hyperlipidemia in Charles Foster rat assessed as reduction in total cholesterol level at 100 mg/kg, po after 18 hrs relative to control. It counts as functional. In short, it runs like this: as §1
A short description of assay [5]: Antioxidant activity assessed as reduction in generation of superoxide radicals at 100 ug/mL measured as formazone formation by spectrophotometry relative to control. It counts as functional. In short, it runs like this:
(§2)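 Superoxide was generated enzymatically with xanthine ([…]), xanthine oxidase (0.04 U) and nitroblue tetrazolium (320 μM) in 100 mM phosphate buffer, pH 8.2, with or without compound. Incubated 30 min at 37 °C, then stopped with glacial acetic acid. Formazone was quantified spectrophotometrically (nmol/min). Mean ± SD of six; Student's t-test.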

The test system of assay [6] is Rattus norvegicus. The experiment in a line: Antidyslipidemic activity against triton-induced inhibition of post heparin lipolytic activity in Charles Foster rat hyperlipidemia model assessed as formation of free fatty acid per mL of plasma at 100 mg/kg, po after 18 hrs relative to control. It counts as functional. In short, it runs like this: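 Triton WR-1339 rat model (400 mg/Kg ip; compound 100 mg/Kg po in gum acacia, given with triton; six rats per group). Post-heparin lipolytic activity was measured in plasma collected at 18 h. Expressed as nmol free fatty acid formed/h/mL plasma; mean ± SD.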

A short description of assay [7]: Antioxidant activity assessed as reduction in lipid peroxidation in microsomes at 200 ug/mL measured as malondialdehyde formation by spectrophotometry relative to control. It counts as functional. As to conditions: Microsome.
Assay [8] deals with Rattus norvegicus. Nature of the assay: Decrease in triton-induced increase in protein level in Charles Foster rat hyperlipidemia model at 100 mg/kg, po after 18 hrs relative to control. It counts as functional.
Assay [9] can be described thus: Antioxidant activity assessed as reduction in generation of hydroxyl radicals at 100 ug/mL measured as malondialdehyde formation by spectrophotometry relative to control. It counts as functional.
Assay [10] in a line: Antioxidant activity assessed as reduction in generation of superoxide radicals at 200 ug/mL measured as formazone formation by spectrophotometry relative to control. It counts as functional. The gist of the method: as §2
Assay [11] is described as follows: Antioxidant activity assessed as reduction in generation of hydroxyl radicals at 200 ug/mL measured as malondialdehyde formation by spectrophotometry relative to control. It counts as functional.
The subject of assay [12] is Rattus norvegicus. Nature of the assay: Antidyslipidemic activity against triton-induced hyperlipidemia in Charles Foster rat assessed as reduction in phospholipid level at 100 mg/kg, po after 18 hrs relative to control. The format is functional. In short, it runs like this: as §1

Each structure is given as a SMILES string.

In the case of `Cc1c(C)c2c(c(C)c1O)CC[C@@](C)(CCC[C@H](C)CCC[C@H](C)CCCC(C)C)O2`, the Activity in [1] worked out at 53%.
As for `CC(=O)OC[C@H]1O[C@@H](NC(=S)NNc2ccc([N+](=O)[O-])cc2[N+](=O)[O-])[C@H](OC(C)=O)[C@@H](OC(C)=O)[C@@H]1OC(C)=O`, the Activity in assay [2] is 23%; with Rattus norvegicus [3], 8%; in the assay with Rattus norvegicus [4] it was 13%; in [5] it was 22%; with Rattus norvegicus [6], 17%; in assay [7], 36%. For the same molecule, the Activity was 13% in the assay with Rattus norvegicus [8]; 18% in [9]; 28% in assay [10]; 26% in assay [11]; 10% with Rattus norvegicus [12].
As to `CC(=O)OC[C@H]1O[C@@H](NC(=S)N/N=C/c2ccc([N+](=O)[O-])cc2)[C@H](OC(C)=O)[C@@H](OC(C)=O)[C@@H]1OC(C)=O`, the Activity turned out to be 18% in assay [2]; 11% in the assay on Rattus norvegicus [3]; 19% in the assay on Rattus norvegicus [4]; 13% in [5]; 13% in the assay on Rattus norvegicus [6]; 31% in assay [7]. For the same molecule, the Activity was determined as 22% in the assay on Rattus norvegicus [8]; 17% in [9]; 23% in [10]; 23% in assay [11]; 14% in the assay with Rattus norvegicus [12].
Take `CC(=O)OC[C@H]1O[C@@H](NC(=S)N/N=C(\C)c2cccc(N)c2)[C@H](OC(C)=O)[C@@H](OC(C)=O)[C@@H]1OC(C)=O`: the Activity in assay [2] was 19%; in the assay with Rattus norvegicus [3], 13%; in the assay on Rattus norvegicus [4] it was 16%; in [5] it was 23%; with Rattus norvegicus [6], 9%; in assay [7] it was 35%. The Activity in the assay with Rattus norvegicus [8] came to 20%; in assay [9], 20%; in assay [10] it was 38%; in [11], 38%; in the assay on Rattus norvegicus [12] it was 15%.
On to `CC(=O)OC[C@H]1O[C@@H](NC(=S)NNc2ccccc2)[C@H](OC(C)=O)[C@@H](OC(C)=O)[C@@H]1OC(C)=O`, for which the Activity stood at 23% in assay [2]; 9% in the assay with Rattus norvegicus [3]; 11% in the assay on Rattus norvegicus [4]; 19% in assay [5]; 8% in the assay with Rattus norvegicus [6]; 39% in assay [7]. Besides, the Activity came to 16% in the assay on Rattus norvegicus [8]; 25% in [9]; 32% in assay [10]; 42% in [11]; 10% in the assay with Rattus norvegicus [12].
For the molecule `CC(=O)OC[C@H]1O[C@@H](NC(=S)N/N=C/c2ccc(Cl)cc2)[C@H](OC(C)=O)[C@@H](OC(C)=O)[C@@H]1OC(C)=O`, the Activity in assay [2] stood at 23%; in the assay on Rattus norvegicus [3] it was 10%; with Rattus norvegicus [4] it was 14%; in assay [5], 16%; with Rattus norvegicus [6] it was 12%; in assay [7], 33%. The Activity in the assay on Rattus norvegicus [8] is 22%; in assay [9] it was 13%; in assay [10], 25%; in assay [11], 19%; in the assay with Rattus norvegicus [12] it was 6%.
